Where “and” joins values, the source holds several entries; their conditions need not be identical. Equal values may be shown once.
What was measured:
Mus musculus [1] = test: In vivo antitumor activity against P-388 Leukemia cell line in female BDF1 mice after oral administered dose of 50 mg/kg; assay type: functional
Outline: (§1)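 Female BDF1 mice, 17-23 g, five per group, inoculated intraperitoneally with 10^6 P-388 cells. Oral dosing once daily for 9 days, beginning 1 day after implantation. Activity is % T/C, the median survival time of treated mice relative to controls.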

Mus musculus [2] = test: In vivo antitumor activity against P-388 Leukemia cell line in female BDF1 mice after oral administered dose of 100 mg/kg; assay type: functional; outline: as §1
Mus musculus [3] = test: In vivo antitumor activity against P-388 Leukemia cell line in female BDF1 mice after oral administered dose of 200 mg/kg; assay type: functional; outline: as §1
Mus musculus [4] = test: In vivo antitumor activity against P-388 Leukemia cell line in female BDF1 mice after oral administered dose of 25 mg/kg; assay type: functional; outline: as §1
Mus musculus [5] = test: In vivo antitumor activity against Meth A cell line in female […] mice after oral administered dose of 200 mg/kg; assay type: functional
Mus musculus [6] = test: In vivo antitumor activity against Meth A cell line in female […] mice after oral administered dose of 150 mg/kg; assay type: functional
Mus musculus [7] = test: In vivo antitumor activity against MH 134 cell line in female […] mice after oral administered dose of 25 mg/kg; assay type: functional
Mus musculus [8] = test: In vivo antitumor activity against MH 134 cell line in female […] mice after oral administered dose of 200 mg/kg; assay type: functional
Mus musculus [9] = test: In vivo antitumor activity against MH 134 cell line in female […] mice after oral administered dose of 50 mg/kg; assay type: functional
Mus musculus [10] = test: In vivo antitumor activity against Meth A cell line in female BALB/c mice after oral administered dose of 50 mg/kg
Mus musculus [11] = test: In vivo antitumor activity against MH 134 cell line in female […] mice after oral administered dose of 150 mg/kg; assay type: functional
Mus musculus [12] = test: In vivo antitumor activity against Meth A cell line in female BALB/c mice after oral administered dose of 200 mg/kg; death

| Structure (SMILES) | T/C (Mus musculus [1]) | T/C (Mus musculus [2]) | T/C (Mus musculus [3]) | T/C (Mus musculus [4]) | T/C (Mus musculus [5]) | T/C (Mus musculus [6]) | T/C (Mus musculus [7]) | T/C (Mus musculus [8]) | T/C (Mus musculus [9]) | T/C (Mus musculus [10]) | T/C (Mus musculus [11]) | T/C (Mus musculus [12]) |
| --- | --- | --- | --- | --- | --- | --- | --- | --- | --- | --- | --- | --- |
| O=C1OC(n2c(=O)c(F)cn(C3CCCO3)c2=O)c2ccccc21 (stereo not drawn) | 109% | 115% | 111% | 104% |  |  |  |  |  |  |  |  |
| O=C1OC(n2cc(F)c(=O)n(C3OC(=O)c4ccccc43)c2=O)c2ccccc21 (stereo not drawn) | 104% | 102% | 102% | 97% |  |  |  |  |  |  |  |  |
| O=C1OC(n2c(=O)[nH]cc(F)c2=O)c2ccccc21 (stereo not drawn) | 104% | 120% | 102% | 111% | 7% and 19% | 19% | 77% | 17% | 45% | 37% | 37% |  |
| CC(=O)n1cc(F)c(=O)n(C2OC(=O)c3ccccc32)c1=O (stereo not drawn) | 97% | 104% | 111% | 106% |  |  |  |  |  |  |  |  |
| Cc1ccccc1C(=O)n1c(=O)c(F)cn(C2OC(=O)c3ccccc32)c1=O (stereo not drawn) | 99% | 102% | 109% | 113% |  |  |  |  |  |  |  |  |
| O=C1OC(n2cc(F)c(=O)[nH]c2=O)c2ccccc21 (stereo not drawn) | 116% | 129% | 124% | 118% |  | 7% | 50% | 8% | 34% | 26% | 22% | death |
| O=c1[nH]c(=O)n(C2CCCO2)cc1F (stereo not drawn) [TEGAFUR] | 104% | 136% | 106% | 115% |  | 23% | 100% | 32% | 64% |  | 50% | death |

From ChEMBL document CHEMBL1121954, “Studies on the synthesis of chemotherapeutics. 12. Synthesis and antitumor activity of N-phthalidyl-5-fluorouracil derivatives” (1982)
